# Experimental data published in ChEMBL document CHEMBL1629494, “New amino acid esters of salicylanilides active against MDR-TB and other microbes” (Eur J Med Chem, 2010).
# Key:
# Assay type in all cases: functional
# [1] = test system: Mycobacterium kansasii; test: Antimycobacterial activity against Mycobacterium kansasii 235/80 after 21 days by micromethod; details: 235/80, 504 h
# How it was run: (§1)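 Micromethod in Sula semisynthetic medium, with compounds added as DMSO solutions at 1000, 500, 250, 125, 62, 32, 16, 8, 4, 2, 1, 0.5, 0.25. Inoculum dilutions: H37Rv 10^-3; M. avium 330/88 10^-5; M. kansasii 235/80 10^-4; M. kansasii 6509/96 10^-5. Incubated at 37 °C, read at 14 and 21 days, and at 7 days for M. kansasii. MIC was the lowest concentration inhibiting growth.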
# [2] = test system: Mycobacterium kansasii; test: Antimycobacterial activity against Mycobacterium kansasii 6509/96 after 7 days by micromethod; details: 6509/96, 168 h; how it was run: as §1
# [3] = test system: Mycobacterium kansasii; test: Antimycobacterial activity against Mycobacterium kansasii 235/80 after 7 days by micromethod; details: 235/80, 168 h; how it was run: as §1
# [4] = test system: Mycobacterium kansasii; test: Antimycobacterial activity against Mycobacterium kansasii 6509/96 after 14 days by micromethod; details: 6509/96, 336 h; how it was run: as §1
# [5] = test system: Mycobacterium tuberculosis; test: Antimycobacterial activity against Mycobacterium tuberculosis H37Rv 331/88 after 21 days by micromethod; details: H37Rv 331/88, 504 h; how it was run: as §1
# [6] = test system: Mycobacterium avium; test: Antimycobacterial activity against multidrug-resistant Mycobacterium avium 330/88 after 14 days by micromethod; details: 330/88, 336 h; how it was run: as §1
# [7] = test system: Mycobacterium kansasii; test: Antimycobacterial activity against Mycobacterium kansasii
# [8] = test system: Mycobacterium avium; test: Antimycobacterial activity against Mycobacterium avium
# [9] = test system: Mycobacterium avium; test: Antimycobacterial activity against multidrug-resistant Mycobacterium avium 330/88 after 21 days by micromethod; details: 330/88, 504 h; how it was run: as §1
# [10] = test system: Mycobacterium tuberculosis; test: Antimycobacterial activity against drug-sensitive Mycobacterium tuberculosis
# [11] = test system: Mycobacterium kansasii; test: Antimycobacterial activity against Mycobacterium kansasii 235/80 after 14 days by micromethod; details: 235/80, 336 h; how it was run: as §1
# [12] = test system: Mycobacterium tuberculosis; test: Antimycobacterial activity against Mycobacterium tuberculosis H37Rv 331/88 after 14 days by micromethod; details: H37Rv 331/88, 336 h; how it was run: as §1
# [13] = test system: Mycobacterium kansasii; test: Antimycobacterial activity against Mycobacterium kansasii 6509/96 after 21 days by micromethod; details: 6509/96, 504 h; how it was run: as §1
# [14] = test system: Lichtheimia corymbifera; test: Antifungal activity against Absidia corymbifera 272 after 24 hrs by broth microdilution method; details: Lichtheimia corymbifera, 272, 24 h
# [15] = test system: Klebsiella pneumoniae; test: Antibacterial activity against Klebsiella pneumoniae D11750/08 after 48 hrs by broth microdilution method; details: D11750/08, 48 h
# How it was run: (§2)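 Broth microdilution following […], with twofold compound dilutions in Mueller-Hinton bouillon. Incubated 24 and 48 h at 35 °C in the dark in a humid atmosphere. MIC (IC80) was taken as ≥80% growth reduction versus control, read visually and photometrically.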
# [16] = test system: Candida tropicalis; test: Antifungal activity against Candida tropicalis 156 after 48 hrs by broth microdilution method; details: Candida tropicalis, 156, 48 h
# [17] = test system: Escherichia coli; test: Antibacterial activity against Escherichia coli CCM 4517 after 48 hrs by broth microdilution method; details: CCM 4517, 48 h; how it was run: as §2
# [18] = test system: Candida albicans; test: Antifungal activity against Candida albicans ATCC 44859 after 24 hrs by broth microdilution method; details: ATCC 44859, 24 h
# [19] = test system: Klebsiella pneumoniae; test: Antibacterial activity against Klebsiella pneumoniae D11750/08 after 24 hrs by broth microdilution method; details: D11750/08, 24 h; how it was run: as §2
# [20] = test system: Candida albicans; test: Antifungal activity against Candida albicans ATCC 44859 after 48 hrs by broth microdilution method; details: ATCC 44859, 48 h
# [21] = test system: Aspergillus fumigatus; test: Antifungal activity against Aspergillus fumigatus 231 after 48 hrs by broth microdilution method; details: Aspergillus fumigatus, 231, 48 h
# [22] = test system: Staphylococcus aureus; test: Antibacterial activity against Staphylococcus aureus CCM 4516/08 after 48 hrs by broth microdilution method; details: CCM 4516/08, 48 h; how it was run: as §2
# [23] = test system: Staphylococcus aureus; test: Antibacterial activity against methicillin-resistant Staphylococcus aureus H5996/08 after 24 hrs by broth microdilution method; details: H5996/08, 24 h; how it was run: as §2
# [24] = test system: Escherichia coli; test: Antibacterial activity against Escherichia coli CCM 4517 after 24 hrs by broth microdilution method; details: CCM 4517, 24 h; how it was run: as §2
# [25] = test system: Staphylococcus aureus; test: Antibacterial activity against methicillin-resistant Staphylococcus aureus H5996/08 after 48 hrs by broth microdilution method; details: H5996/08, 48 h; how it was run: as §2
# [26] = test system: Nakaseomyces glabratus; test: Antifungal activity against Candida glabrata 20/I after 24 hrs by broth microdilution method
# [27] = test system: Trichosporon beigelii; test: Antifungal activity against Trichosporon beigelii 1188 after 48 hrs by broth microdilution method; details: Trichosporon beigelii, 1188, 48 h
# [28] = test system: Enterococcus sp.; test: Antibacterial activity against Enterococcus sp. J14365/08 after 24 hrs by broth microdilution method; details: J14365/08, 24 h; how it was run: as §2
# [29] = test system: Staphylococcus aureus; test: Antibacterial activity against Staphylococcus aureus CCM 4516/08 after 24 hrs by broth microdilution method; details: CCM 4516/08, 24 h; how it was run: as §2
# [30] = test system: Staphylococcus epidermidis; test: Antibacterial activity against Staphylococcus epidermidis H6966/08 after 48 hrs by broth microdilution method; details: H6966/08, 48 h; how it was run: as §2
# [31] = test system: Staphylococcus epidermidis; test: Antibacterial activity against Staphylococcus epidermidis H6966/08 after 24 hrs by broth microdilution method; details: H6966/08, 24 h; how it was run: as §2
# [32] = test system: Enterococcus sp.; test: Antibacterial activity against Enterococcus sp. J14365/08 after 48 hrs by broth microdilution method; details: J14365/08, 48 h; how it was run: as §2
# [33] = test system: Trichophyton mentagrophytes; test: Antifungal activity against Trichophyton mentagrophytes after 24 hrs by broth microdilution method
# [34] = test system: Aspergillus fumigatus; test: Antifungal activity against Aspergillus fumigatus 231 after 24 hrs by broth microdilution method; details: Aspergillus fumigatus, 231, 24 h
# [35] = test system: Pichia kudriavzevii; test: Antifungal activity against Candida krusei E28 after 48 hrs by broth microdilution method; details: E28, 48 h
# [36] = test system: Pichia kudriavzevii; test: Antifungal activity against Candida krusei E28 after 24 hrs by broth microdilution method; details: E28, 24 h
# [37] = test system: Candida tropicalis; test: Antifungal activity against Candida tropicalis 156 after 24 hrs by broth microdilution method; details: Candida tropicalis, 156, 24 h
# [38] = test system: Lichtheimia corymbifera; test: Antifungal activity against Absidia corymbifera 272 after 48 hrs by broth microdilution method; details: Lichtheimia corymbifera, 272, 48 h
# [39] = test system: Trichosporon beigelii; test: Antifungal activity against Trichosporon beigelii 1188 after 24 hrs by broth microdilution method; details: Trichosporon beigelii, 1188, 24 h
# [40] = test system: Nakaseomyces glabratus; test: Antifungal activity against Candida glabrata 20/I after 48 hrs by broth microdilution method
# [41] = test system: Trichophyton mentagrophytes; test: Antifungal activity against Trichophyton mentagrophytes after 48 hrs by broth microdilution method
compound,measurement,setting,value
CC(=O)N[C@@H](Cc1ccccc1)C(=O)Oc1ccc(Cl)cc1C(=O)Nc1cccc(Cl)c1,MIC,[1],8 µM
same,MIC,[2],2 µM
same,MIC,[3],8 µM
same,MIC,[4],8 µM
same,MIC,[5],4 µM
same,MIC,[6],8 µM
same,MIC,[7],1 µM
same,MIC,[8],1 µM
same,MIC,[9],32 µM
same,MIC,[10],1 µM
same,MIC,[11],8 µM
same,MIC,[12],2 µM
same,MIC,[13],8 µM
CC(=O)N[C@@H](Cc1ccccc1)C(=O)Oc1cc(Cl)ccc1C(=O)Nc1cccc(Cl)c1,MIC,[14],62.5 µM
same,MIC,[15],> 125 µM
same,MIC,[1],8 µM
same,MIC,[2],2 µM
same,MIC,[16],> 125 µM
same,MIC,[3],4 µM
same,MIC,[4],4 µM
same,MIC,[17],> 125 µM
same,MIC,[18],> 125 µM
same,MIC,[19],> 125 µM
same,MIC,[20],> 125 µM
same,MIC,[21],> 125 µM
same,MIC,[22],125 µM
same,MIC,[5],4 µM
same,MIC,[23],125 µM
same,MIC,[24],> 125 µM
same,MIC,[6],4 µM
same,MIC,[25],125 µM
same,MIC,[26],> 125 µM
same,MIC,[27],> 125 µM
same,MIC,[28],125 µM
same,MIC,[29],31.2 µM
same,MIC,[30],125 µM
same,MIC,[7],1 µM
same,MIC,[8],1 µM
same,MIC,[9],8 µM
same,MIC,[31],62.5 µM
same,MIC,[10],1 µM
same,MIC,[32],> 125 µM
same,MIC,[11],4 µM
same,MIC,[12],2 µM
same,MIC,[33],62.5 µM
same,MIC,[34],> 125 µM
same,MIC,[35],> 125 µM
same,MIC,[36],> 125 µM
same,MIC,[37],> 125 µM
same,MIC,[13],8 µM
same,MIC,[38],> 125 µM
same,MIC,[39],125 µM
same,MIC,[40],> 125 µM
same,MIC,[41],> 125 µM
CC(=O)N[C@@H](Cc1ccccc1)C(=O)Oc1ccc(Cl)cc1C(=O)Nc1ccc(Cl)cc1,MIC,[14],3.9 µM
same,MIC,[15],> 125 µM
same,MIC,[1],4 µM
same,MIC,[2],2 µM
same,MIC,[16],> 125 µM
same,MIC,[3],4 µM
same,MIC,[4],4 µM
same,MIC,[17],> 125 µM
same,MIC,[18],> 125 µM
same,MIC,[19],> 125 µM
same,MIC,[20],> 125 µM
same,MIC,[21],125 µM
same,MIC,[22],> 125 µM
same,MIC,[5],4 µM
same,MIC,[23],125 µM
same,MIC,[24],> 125 µM
same,MIC,[6],8 µM
same,MIC,[25],> 125 µM
same,MIC,[26],> 125 µM
same,MIC,[27],3.9 µM
same,MIC,[28],125 µM
same,MIC,[29],62.5 µM
same,MIC,[30],> 125 µM
same,MIC,[7],1 µM
same,MIC,[8],1 µM
same,MIC,[9],16 µM
same,MIC,[31],125 µM
same,MIC,[10],1 µM
same,MIC,[32],> 125 µM
same,MIC,[11],4 µM
same,MIC,[12],4 µM
same,MIC,[33],31.2 µM
same,MIC,[34],31.2 µM
same,MIC,[35],> 125 µM
same,MIC,[36],> 125 µM
same,MIC,[37],> 125 µM
same,MIC,[13],8 µM
same,MIC,[38],15.6 µM
same,MIC,[39],3.9 µM
same,MIC,[40],> 125 µM
same,MIC,[41],62.5 µM
CC(=O)N[C@@H](Cc1ccccc1)C(=O)Oc1cc(Cl)ccc1C(=O)Nc1ccc(Cl)cc1,MIC,[14],7.81 µM
same,MIC,[15],125 µM
same,MIC,[1],4 µM
same,MIC,[2],4 µM
same,MIC,[16],> 125 µM
same,MIC,[3],4 µM
same,MIC,[4],8 µM
same,MIC,[17],> 125 µM
same,MIC,[18],31.2 µM
same,MIC,[19],62.5 µM
same,MIC,[20],> 125 µM
same,MIC,[21],> 125 µM
same,MIC,[22],15.6 µM
same,MIC,[5],4 µM
same,MIC,[23],1.95 µM
same,MIC,[24],31.2 µM
same,MIC,[6],8 µM
same,MIC,[25],31.2 µM
same,MIC,[26],> 125 µM
same,MIC,[27],62.5 µM
same,MIC,[28],3.9 µM
same,MIC,[29],1.95 µM
same,MIC,[30],31.2 µM
same,MIC,[7],1 µM
same,MIC,[8],1 µM
same,MIC,[9],16 µM
same,MIC,[31],1.95 µM
same,MIC,[10],1 µM
same,MIC,[32],> 125 µM
same,MIC,[11],4 µM
same,MIC,[12],4 µM
same,MIC,[33],15.6 µM
same,MIC,[34],> 125 µM
same,MIC,[35],> 125 µM
same,MIC,[36],31.2 µM
same,MIC,[37],> 125 µM
same,MIC,[13],16 µM
same,MIC,[38],7.81 µM
same,MIC,[39],15.6 µM
same,MIC,[40],> 125 µM
same,MIC,[41],31.2 µM
